Format in all cases: functional
The test system of experiment [1] is Mycobacterium tuberculosis. Kind of experiment: Antimicrobial activity against isoniazid resistant Mycobacterium tuberculosis SRI 1369 after 7 days. Conditions: SRI 1369, 168 h. In a few lines: (§1)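 MIC in µg/mL, retested on susceptible H37Rv (SRI 1345) in the same panel as single-drug-resistant strains: isoniazid-, rifampin- and ofloxacin-resistant. Percent inhibition recorded at the MIC concentration. Ratio taken as MIC H37Rv / MIC resistant strain.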

Experiment [2] deals with Mycobacterium tuberculosis. Put plainly: Antimicrobial activity against isoniazid resistant Mycobacterium tuberculosis SRI 1369 assessed as growth inhibition at MIC after 7 days. Summed up: as §1
Experiment [3] in a line: Ratio of MIC for Mycobacterium tuberculosis H37Rv SRI 1345 to MIC for isoniazid resistant Mycobacterium tuberculosis SRI 1369. Summed up: as §1
In experiment [4] the test system is Mycobacterium tuberculosis. Put plainly: Antimicrobial activity against rifampicin resistant Mycobacterium tuberculosis SRI 1367 after 7 days. Conditions: SRI 1367, 168 h. In a few lines:
as §1

Experiment [5] deals with Mycobacterium tuberculosis. Kind of experiment: Antimicrobial activity against rifampicin resistant Mycobacterium tuberculosis SRI 1367 assessed as growth inhibition at MIC after 7 days. Summed up: as §1
The nature of experiment [6]: Ratio of MIC for Mycobacterium tuberculosis H37Rv SRI 1345 to MIC for rifampicin resistant Mycobacterium tuberculosis SRI 1367. Summed up: as §1
Experiment [7] relates to Mycobacterium tuberculosis. Put plainly: Antimicrobial activity against ofloxacin resistant Mycobacterium tuberculosis SRI 4000 after 7 days. Conditions: SRI 4000, 168 h. In a few lines:
as §1

The subject of experiment [8] is Mycobacterium tuberculosis. Kind of experiment: Antimicrobial activity against ofloxacin resistant Mycobacterium tuberculosis SRI 4000 assessed as growth inhibition at MIC after 7 days. In a few lines: as §1
A short description of experiment [9]: Ratio of MIC for Mycobacterium tuberculosis H37Rv SRI 1345 to MIC for ofloxacin resistant Mycobacterium tuberculosis SRI 4000. Summed up:
as §1

Converted amounts (≈) assume the structure as drawn.

As for `O=C(c1ccco1)c1c(C(F)(F)F)[n+]([O-])c2cc(Cl)c(N3CCOCC3)cc2[n+]1[O-]`, the MIC came to 0.5 µg/mL (≈ 1.13 µM) in [1], 0.5 µg/mL (≈ 1.13 µM) in experiment [4] and 0.25 µg/mL (≈ 0.563 µM) in experiment [7]. In addition, the “growth inhibition (GI)” value in [2] is recorded as 78%; in experiment [5], 66%; in experiment [8], 76%. Further, the figures for the Ratio in experiment [3], in experiment [6] and in experiment [9] were 4, 4 and 8, respectively.

As for `CC(=O)c1c(C(F)(F)F)[n+]([O-])c2cc(F)c(N3CCCCC3)cc2[n+]1[O-]`, the MIC in [1], in experiment [4] and in experiment [7] was 0.25 µg/mL (≈ 0.67 µM) in each case. The “growth inhibition (GI)” value in experiment [2] came out at 57%; in experiment [5], 68%; in [8], 84%.

Take `COC(=O)c1c(C(F)(F)F)[n+]([O-])c2ccc(N3CCN(c4ccc(F)cc4)CC3)cc2[n+]1[O-]`: the minimal inhibitory concentration (MIC) in [1], in experiment [4] and in experiment [7] was 0.19 µg/mL (≈ 0.407 µM) each time. In addition, the “growth inhibition (GI)” value was 51% in experiment [2], 73% in experiment [5] and 81% in experiment [8]. The Ratio in experiment [3], in experiment [6] and in [9] was 8 throughout.

Consider `CO[C@H]1/C=C/O[C@@]2(C)Oc3c(C)c(O)c4c(O)c(c(/C=N/N5CCN(C)CC5)c(O)c4c3C2=O)NC(=O)/C(C)=C\C=C\[C@H](C)[C@H](O)[C@@H](C)[C@@H](O)[C@@H](C)[C@H](OC(C)=O)[C@@H]1C` [RIFAMPIN], for which the MIC in [1] stood at 0.05 µg/mL (≈ 0.0608 µM); in experiment [7], 0.195 µg/mL (≈ 0.237 µM). The “growth inhibition (GI)” value in experiment [2] was determined as 72%; in [8], 53%.

For the molecule `CC(=O)c1c(C(F)(F)F)nc2cc(F)c(N3CCSCC3)cc2[n+]1[O-]`, the MIC in [1] turned out to be 0.75 µg/mL (≈ 2 µM); in experiment [4], 0.38 µg/mL (≈ 1.01 µM); in [7], 0.19 µg/mL (≈ 0.506 µM). Further, the entries for the “growth inhibition (GI)” value in experiment [2], in experiment [5] and in experiment [8] were 89%, 75% and 62%, respectively. For the same molecule, the Ratio in [3] came out at 1; in experiment [6], 2; in experiment [9], 4.

Regarding `NNC(=O)c1ccncc1` [ISONIAZID], the lowest concentration to inhibit growth in [4] (MIC) was 0.02 µg/mL (≈ 0.146 µM). In [5], the “growth inhibition (GI)” value was 55%.

As for `Cc1c(C(=O)/C=C/c2ccccc2)[n+]([O-])c2cc(Cl)ccc2[n+]1[O-]`, the MIC was 1 µg/mL (≈ 2.93 µM) in experiment [1], 0.5 µg/mL (≈ 1.47 µM) in experiment [4] and 0.5 µg/mL (≈ 1.47 µM) in [7]. The “growth inhibition (GI)” value is 64% in [2], 51% in [5] and 100% in experiment [8]. The Ratio in experiment [3] was found to be 2; in experiment [6], 4; in [9], 4.

The MIC is the smallest concentration in the dilution series that meets the test's criterion for growth inhibition. Read a high MIC as weaker potency.

Source of the values: ChEMBL document CHEMBL3792280, “Design and synthesis of novel quinoxaline derivatives as potential candidates for treatment of multidrug-resistant and latent tuberculosis” (Bioorg Med Chem Lett, 2016).
